We go through 24 compounds from ChEMBL document CHEMBL3085627 (J Med Chem, 2013).

Experiment [1] deals with T1, D(2) dopamine receptor (Homo sapiens, UniProt P14416). As to the kind of experiment: Agonist activity at human dopamine D2L receptor expressed in CHO […] assessed as inhibition of forskolin-stimulated cAMP production after 30 mins by Alphascreen assay. Type of experiment: functional, cell-based. The procedure, abridged:
(§1)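 Concentration-response curves are fitted to the operational model of agonism to derive functional affinity (pKA) and efficacy (τ). The transduction coefficient log(τ/KA) is calculated per pathway, and bias is expressed as ΔΔlog(τ/KA). Statistical comparison uses Student's t-test.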
(In general: Changes in cAMP serve as a functional read-out for many G protein-coupled receptors.)

Experiment [2] deals with T1, D(2) dopamine receptor. Kind of experiment: Agonist activity at human dopamine D2L receptor expressed in CHO […] assessed as phosphorylation of ERK1/2 by Alphascreen assay. It counts as cell-based. The procedure, abridged:
as §1
(Alpha assays give light when donor and acceptor beads are brought close together.)

The target of experiment [3] is T1, D(2) dopamine receptor. As to the kind of experiment: Displacement of [3H]-spiperone from human dopamine D2L receptor expressed in CHO cell membranes after 3 hrs by liquid scintillation counting analysis. In outline: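 Competition against the radiolabeled antagonist [3H]spiperone at human D2L receptor in FlpIn CHO cell membranes. Affinity is reported as Ki.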
For orientation: Loss of bound radioactivity is the signal in a displacement assay; it reports binding, not function.

Experiment [4] deals with T1, D(2) dopamine receptor. Conditions: CHO.

A word on the Ki: it is a measure of affinity in units of concentration, obtained from inhibition or displacement. The low end stands for higher affinity, the high end for lower affinity.

T1 sequence (P14416 whole entry): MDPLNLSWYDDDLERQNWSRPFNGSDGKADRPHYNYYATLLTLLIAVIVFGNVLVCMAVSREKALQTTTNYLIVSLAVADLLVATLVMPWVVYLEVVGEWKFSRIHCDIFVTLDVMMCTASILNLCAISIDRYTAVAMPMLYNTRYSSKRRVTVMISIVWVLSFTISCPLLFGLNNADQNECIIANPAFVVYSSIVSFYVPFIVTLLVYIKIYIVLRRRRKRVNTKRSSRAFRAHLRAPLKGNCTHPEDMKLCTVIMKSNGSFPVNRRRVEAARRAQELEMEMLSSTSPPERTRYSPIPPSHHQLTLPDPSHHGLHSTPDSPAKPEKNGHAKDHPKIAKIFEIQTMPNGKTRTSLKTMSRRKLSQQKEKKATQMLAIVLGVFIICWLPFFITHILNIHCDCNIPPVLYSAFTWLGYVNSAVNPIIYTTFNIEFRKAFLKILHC

On to `CC(C)(C)OC(=O)NC[C@H]1CC[C@H](CN2CCc3ccccc3C2)CC1`, for which the results for the pKA at D(2) dopamine receptor [1] and at D(2) dopamine receptor [2] were 6.82 and 6.69, respectively. This compound also had a Ki at D(2) dopamine receptor [3] of 1150 nM.

Consider `CC(C)(C)NC(=O)N[C@H]1CC[C@H](CCN2CCc3ccccc3C2)CC1`, for which, at D(2) dopamine receptor [1], the pKA is 6.72. Besides, the affinity at D(2) dopamine receptor [3] corresponds to a Ki of 245 nM. Consider `CC(C)(C)OC(=O)N[C@H]1CC[C@H](CCN2CCc3ccc(C#N)cc3C2)CC1`, for which the pKA at D(2) dopamine receptor [1] is 6.81. Besides, at D(2) dopamine receptor [3], the Ki was 2240 nM. With `CN(C)C(=O)N[C@H]1CC[C@H](CCN2CCN(c3cccc(Cl)c3Cl)CC2)CC1`, the pKA on D(2) dopamine receptor [2] is 7.61. On to `CC(C)(C)OC(=O)N[C@H]1CC[C@@H](CCN2CCN(c3cccc(Cl)c3Cl)CC2)CC1`, for which the pKA on D(2) dopamine receptor [1] is 6.73; on D(2) dopamine receptor [2], 6.79. On D(2) dopamine receptor [4], `NCCc1ccc(O)c(O)c1` had a KiH of 58 nM and a KiL of 3.42 µM. Regarding `CCOC(=O)N[C@H]1CC[C@H](CCN2CCc3ccccc3C2)CC1`, at D(2) dopamine receptor [1], the pKA came out at 7.23.

Consider `CC(C)COC(=O)N[C@H]1CC[C@H](CCN2CCc3ccccc3C2)CC1`, for which the pKA at D(2) dopamine receptor [1] turned out to be 6.05. The Ki on D(2) dopamine receptor [3] is 5250 nM. As to `CC(C)(C)OC(=O)N[C@H]1CC[C@H](CCN2CCc3ccc([N+](=O)[O-])cc3C2)CC1`, the Ki at D(2) dopamine receptor [3] is 380 nM.

In the case of `CC(C)(C)OC(=O)N[C@H]1CC[C@H](CCN2CCN(c3cccc(Cl)c3Cl)CC2)CC1`, the pKA at D(2) dopamine receptor [1] worked out at 7.11; at D(2) dopamine receptor [2] it was 7.51.

With `CN(C)C(=O)NC[C@H]1CC[C@H](CN2CCN(c3cccc(Cl)c3Cl)CC2)CC1`, the pKA on D(2) dopamine receptor [1] came to 6.92; on D(2) dopamine receptor [2] it was 7.56. Further, the affinity at D(2) dopamine receptor [3], expressed as Ki, was 42.7 nM. For `CC(C)(C)OC(=O)N[C@H]1CC[C@H](CCN2CCc3ccccc3C2)CC1`, the figures for the pKA on D(2) dopamine receptor [1] and at D(2) dopamine receptor [2] were 6.45 and 7.1, respectively. As to `CC(=O)N[C@H]1CC[C@H](CCN2CCc3ccccc3C2)CC1`, the pKA at D(2) dopamine receptor [1] came out at 6.85.

Consider `CC(C)(C)OC(=O)NC[C@H]1CC[C@H](CN2CCN(c3cccc(Cl)c3Cl)CC2)CC1`, for which the pKA at D(2) dopamine receptor [1] turned out to be 6.95; at D(2) dopamine receptor [2], 6.86. At D(2) dopamine receptor [3], the affinity, expressed as Ki, was 148 nM.

For `CC(C)(C)OC(=O)N[C@H]1CC[C@H](CN2CCc3ccccc3C2)CC1`, the pKA at D(2) dopamine receptor [1] is 7.18; on D(2) dopamine receptor [2] it was 7.48. In addition, on D(2) dopamine receptor [3], the affinity corresponds to a Ki of 355 nM. In turn, `CC(C)(C)OC(=O)N[C@H]1CC[C@H](CCN2CCCN(c3cccc(Cl)c3Cl)CC2)CC1` showed a Ki at D(2) dopamine receptor [3] of 10.5 nM. For the compound `CC(C)(C)OC(=O)N[C@H]1CC[C@@H](CCN2CCc3ccccc3C2)CC1`, the pKA at D(2) dopamine receptor [1] was 7.34. Take `CN(C)C(=O)N[C@H]1CC[C@@H](CCN2CCc3ccccc3C2)CC1`: at D(2) dopamine receptor [1], the pKA was 6.96.

For `CC(C)(C)OC(=O)Nc1ccc(CCN2CCc3ccccc3C2)cc1`, the pKA on D(2) dopamine receptor [1] turned out to be 5.95. Further, on D(2) dopamine receptor [3], the Ki is 550 nM.

`CC(C)OC(=O)N[C@H]1CC[C@H](CCN2CCc3ccccc3C2)CC1`: the pKA on D(2) dopamine receptor [1] was 6.3. Also, the Ki on D(2) dopamine receptor [3] is 1480 nM. At D(2) dopamine receptor [3], `CC(=O)N[C@H]1CC[C@H](CCN2CCc3ccc(C#N)cc3C2)CC1` showed a Ki of 23.4 nM. Consider `CN(C)C(=O)N[C@H]1CC[C@H](CCN2CCc3ccccc3C2)CC1`, for which, on D(2) dopamine receptor [1], the pKA is 7.19. Take `O=C(N[C@H]1CC[C@H](CCN2CCc3ccccc3C2)CC1)Oc1ccccc1`: on D(2) dopamine receptor [1], the pKA turned out to be 5.67. Besides, the Ki at D(2) dopamine receptor [3] was 912 nM.

Regarding `CC(C)(C)OC(=O)N[C@H]1CC[C@H](CN2CCN(c3cccc(Cl)c3Cl)CC2)CC1`, the figures for the pKA at D(2) dopamine receptor [1] and at D(2) dopamine receptor [2] were 6.27 and 5.43, respectively. For the same compound, at D(2) dopamine receptor [3], the affinity, expressed as Ki, was 309 nM.
